From ChEMBL document CHEMBL5154824, “Design and synthesis of multifunctional microtubule targeting agents endowed with dual pro-apoptotic and anti-autophagic efficacy” (Eur J Med Chem, 2022)
Activity calls are given as the source filed them. The rule behind the calls is not given here.

Assays:
HeLa [1] = test: Cytotoxicity against human HeLa cells assessed as inhibition of cell growth measured after 48 hrs by MTT assay; format: functional, cell-based
In short: (§1)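 MTT assay. Cells were exposed for 48 h to increasing concentrations of compound. Ovarian A2780 was paired with its P-gp-overexpressing A2780AD counterpart, and HeLa with HeLa β3, which overexpresses the tubulin β3 isotype. IC50 is the mean ± SD of three independent experiments.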

OE19 = test: Cytotoxicity against human OE19 cells assessed as inhibition of cell growth measured after 72 hrs by MTT assay; format: functional, cell-based; conditions: OE19, 72 h
In short: (§2)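 Oesophageal adenocarcinoma lines were exposed to at least 8 increasing concentrations for 72 h. Viability was measured by MTT. IC50 is the mean ± SD of at least three independent experiments.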

[2] = Cytotoxicity against human MFD-1 cells assessed as inhibition of cell growth measured after 72 hrs by MTT assay; format: functional, cell-based; conditions: MFD-1, 72 h; in short: as §2
[3] = Cytotoxicity against human SKGT4 cells assessed as inhibition of cell growth measured after 72 hrs by MTT assay; format: functional, cell-based; conditions: SKGT4, 72 h; in short: as §2
HeLa [4] = test: Induction of autophagy in human HeLa cells assessed as increase in number of autophagosomes formation at 10 uM measured after 3 hrs by immunofluorescence based laser scanning confocal microscopic analysis; format: functional, cell-based
In short: (§3)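 HeLa cells in growth medium were treated at 1 or 10 μM, with BafA1 300 nM as reference, for 3 h. Cells were fixed in ice-cold methanol, immunostained for LC3 (autophagosomes) and LAMP1, and imaged by laser scanning confocal microscopy.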

Albumin = Albumin (Bos taurus, UniProt P02769); test: Binding affinity to bovine serum albumin assessed as increase in fluorescence intensity; conditions: cattle
Sequence of Albumin (P02769 whole entry): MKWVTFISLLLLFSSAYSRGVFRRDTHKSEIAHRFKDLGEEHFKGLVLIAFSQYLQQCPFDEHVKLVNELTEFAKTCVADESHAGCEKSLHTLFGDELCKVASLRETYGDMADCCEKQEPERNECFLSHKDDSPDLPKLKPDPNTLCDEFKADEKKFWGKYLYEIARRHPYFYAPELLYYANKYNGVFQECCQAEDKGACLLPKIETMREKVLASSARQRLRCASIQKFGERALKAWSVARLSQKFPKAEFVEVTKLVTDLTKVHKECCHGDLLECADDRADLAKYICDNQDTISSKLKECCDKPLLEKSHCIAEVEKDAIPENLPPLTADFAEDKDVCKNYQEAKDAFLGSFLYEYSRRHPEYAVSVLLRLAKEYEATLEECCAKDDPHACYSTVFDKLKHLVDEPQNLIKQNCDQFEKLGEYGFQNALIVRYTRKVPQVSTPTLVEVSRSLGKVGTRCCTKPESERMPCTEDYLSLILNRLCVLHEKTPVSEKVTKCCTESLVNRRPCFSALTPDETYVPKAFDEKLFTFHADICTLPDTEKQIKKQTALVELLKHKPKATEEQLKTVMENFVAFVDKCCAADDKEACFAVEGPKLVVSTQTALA
In short: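 Saturation assay: compound fixed at 1 μM was incubated with increasing amounts of BSA. Fluorescence was read with excitation at 350 nm and emission at 450 nm in a plate reader.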

A2780 = test: Cytotoxicity against human A2780 cells assessed as inhibition of cell growth measured after 48 hrs by MTT assay; format: functional, cell-based; conditions: A2780, 48 h; in short: as §1
HeLa [5] = test: Induction of morphological changes in human HeLa cells assessed as increase in actin stress fibres at 10 uM incubated for 3 hrs by phalloidin staining based laser scanning confocal microscopic analysis; format: functional, cell-based
In short: (§4)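 HeLa cells in growth medium were treated at 1 or 10 μM, with BafA1 300 nM as reference, for 3 h. Cells were fixed in 4% PFA, stained with anti-GM130 for the Golgi and AF647-phalloidin for actin, and imaged by laser scanning confocal microscopy.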

HeLa [6] = test: Induction of autophagy in human HeLa cells assessed as increase in number of autophagosomes formation at 1 uM measured after 3 hrs by immunofluorescence based laser scanning confocal microscopic analysis; format: functional, cell-based; in short: as §3
HeLa [7] = test: Inhibition of autophagosome degradationin human HeLa cells at 1 uM incubated for 3 hrs with HBSS medium by immunofluorescence based laser scanning confocal microscopic analysis; format: functional, cell-based
In short: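 HeLa cells were treated in HBSS at 1 or 10 μM, with BafA1 300 nM as reference, for 3 h. After fixation in ice-cold methanol, LC3 and LAMP1 were immunostained. Laser scanning confocal microscopy assessed autophagosome number and LC3/LAMP1 colocalisation.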

HeLa [8] = test: Induction of morphological changes in human HeLa cells assessed as cell rounding at 10 uM incubated for 3 hrs by phalloidin staining based laser scanning confocal microscopic analysis; format: functional; in short: as §4

SMILES	IC50 (HeLa [1]) [nM]	IC50 (OE19) [nM]	IC50 [2] [nM]	IC50 [3] [nM]	Activity (HeLa [4])	Activity (Albumin)	IC50 (A2780) [nM]	Activity (HeLa [5])	Activity (HeLa [6])	Activity (HeLa [7])	Activity (HeLa [8])
CN1CCN(C(=O)OC2=C(c3cccc4ncccc34)Oc3cc4ccccc4cc3-n3cccc32)CC1	469	730	1210	550	Active	Active	600	Active			
O=C(OC1=C(c2cccc3ncccc23)Oc2cc3ccccc3cc2-n2cccc21)C1CCNCC1									Active	Active	Active
